In ChEMBL document CHEMBL1649460, “Integron mobilization unit as a source of mobility of antibiotic resistance genes” (2009):
Values after ≈ are worked out from the molar mass of the structure shown.

Columns and labels:
Enterobacter cloacae [1] = test: Antimicrobial activity against Enterobacter cloacae CHE-2 harboring blaGES-5 and blaSHV-5 gene by agar dilution method; assay type: functional
In short: (§1)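 MICs by agar dilution, with β-lactams tested alone. Colistin was the exception, read by Etest strip. Results interpreted according to CLSI guidelines.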

Escherichia coli [2] = test: Antimicrobial activity against Escherichia coli J53 harboring pCHE-A plasmid expressing blaGES-5 gene by agar dilution method; assay type: functional
Escherichia coli [3] = test: Antimicrobial activity against Escherichia coli J53 harboring pCHE-B plasmid expressing blaSHV-5 gene by agar dilution method; assay type: functional
Escherichia coli [4] = test: Antimicrobial activity against Escherichia coli J53 by agar dilution method; assay type: functional; in short: as §1
Pseudomonas aeruginosa [5] = test: Antimicrobial activity against Pseudomonas aeruginosa PU21 harboring pCHE-A plasmid expressing blaGES-5 gene by agar dilution method; assay type: functional
In short: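 Natural plasmid pCHE-A was electrotransformed into electrocompetent P. aeruginosa PU21, and transformants were selected on agar with ticarcillin 100 µg/ml. MICs by agar dilution, with β-lactams tested alone; colistin by Etest. Interpreted per CLSI.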

Pseudomonas aeruginosa [6] = test: Antimicrobial activity against Pseudomonas aeruginosa PU21 by agar dilution method; assay type: functional; in short: as §1
Enterobacter cloacae [7] = test: Antimicrobial activity against Enterobacter cloacae CHE-2 harboring blaGES-5 and blaSHV-5 gene by agar dilution in presence of beta-lactamase inhibitor clavulanic acid; assay type: functional
In short: (§2)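 Agar dilution MICs of β-lactams, each tested with clavulanic acid held at a fixed 4 µg/ml. Results interpreted according to CLSI guidelines.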

Escherichia coli [8] = test: Antimicrobial activity against Escherichia coli J53 harboring pCHE-A plasmid expressing blaGES-5 gene by agar dilution in presence of beta-lactamase inhibitor clavulanic acid
Escherichia coli [9] = test: Antimicrobial activity against Escherichia coli J53 harboring pCHE-B plasmid expressing blaSHV-5 gene by agar dilution in presence of beta-lactamase inhibitor clavulanic acid
Escherichia coli [10] = test: Antimicrobial activity against Escherichia coli J53 by agar dilution in presence of beta-lactamase inhibitor clavulanic acid
Pseudomonas aeruginosa [11] = test: Antimicrobial activity against Pseudomonas aeruginosa PU21 harboring pCHE-A plasmid expressing blaGES-5 gene by agar dilution in presence of beta-lactamase inhibitor clavulanic acid; assay type: functional
In short: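 MICs by agar dilution. Beta-lactams tested alone and with clavulanic acid held at a fixed 4 µg/ml. Results were interpreted against CLSI guidelines.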

Pseudomonas aeruginosa [12] = test: Antimicrobial activity against Pseudomonas aeruginosa PU21 by agar dilution in presence of beta-lactamase inhibitor clavulanic acid; assay type: functional; in short: as §2

Compound	MIC (Enterobacter cloacae [1]) [µg/mL]	MIC (Escherichia coli [2]) [µg/mL]	MIC (Escherichia coli [3]) [µg/mL]	MIC (Escherichia coli [4]) [µg/mL]	MIC (Pseudomonas aeruginosa [5]) [µg/mL]	MIC (Pseudomonas aeruginosa [6]) [µg/mL]	MIC (Enterobacter cloacae [7]) [µg/mL]	MIC (Escherichia coli [8]) [µg/mL]	MIC (Escherichia coli [9]) [µg/mL]	MIC (Escherichia coli [10]) [µg/mL]	MIC (Pseudomonas aeruginosa [11]) [µg/mL]	MIC (Pseudomonas aeruginosa [12]) [µg/mL]
C[C@@H](O)[C@H]1C(=O)N2C(C(=O)O)=C(S[C@@H]3CN[C@H](C(=O)N(C)C)C3)[C@H](C)[C@H]12 [MEROPENEM]	> 32	0.25 (≈ 0.652 µM)	0.06 (≈ 0.156 µM)	0.03 (≈ 0.0782 µM)	> 32	0.5 (≈ 1.3 µM)						
C[C@@H](O)[C@H]1C(=O)N2C(C(=O)O)=C(S[C@@H]3CN[C@H](C(=O)Nc4cccc(C(=O)O)c4)C3)[C@H](C)[C@H]12 [ERTAPENEM]	> 32	0.12 (≈ 0.252 µM)	0.06 (≈ 0.126 µM)	0.03 (≈ 0.0631 µM)	> 32	8 (≈ 16.8 µM)						
CO[C@@]1(NC(=O)Cc2cccs2)C(=O)N2C(C(=O)O)=C(COC(N)=O)CS[C@@H]21 [CEFOXITIN]	> 512	128 (≈ 299 µM)	4 (≈ 9.36 µM)	4 (≈ 9.36 µM)		> 512						
CC(C)(O/N=C(\C(=O)N[C@@H]1C(=O)N2C(C(=O)[O-])=C(C[n+]3ccccc3)CS[C@H]12)c1csc(N)n1)C(=O)O [CEFTAZIDIME]	> 512	128 (≈ 234 µM)	256 (≈ 468 µM)	0.06 (≈ 0.11 µM)	256 (≈ 468 µM)	1 (≈ 1.83 µM)	256	16	4	0.06	64	1
CC1(C)S[C@@H]2[C@H](NC(=O)[C@H](N)c3ccc(O)cc3)C(=O)N2[C@H]1C(=O)O [AMOXICILLIN]	> 512	> 512	> 512	2 (≈ 5.47 µM)		> 512	> 256	16	4	2		> 512
C[C@@H](O)[C@H]1C(=O)N2C(C(=O)O)=C(SCCNC=N)C[C@H]12 [IMIPENEM ANHYDROUS]	> 32	1 (≈ 3.34 µM)	0.06 (≈ 0.2 µM)		16 (≈ 53.4 µM)	2 (≈ 6.68 µM)						
